Experimental findings from ChEMBL document CHEMBL2034958, “Peptidolipins B-F, antibacterial lipopeptides from an ascidian-derived Nocardia sp” (2012) are described below.

Values after ≈ are worked out from the molar mass of the structure shown. Active and inactive are the calls of the source.

The subject of assay [1] is Staphylococcus aureus. In words: Bacteriostatic activity against methicillin-resistant Staphylococcus aureus ATCC 33591 after 18 hrs. Format: functional, organism-based. The gist of the method:
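After the 18 h, 33 °C microdilution MIC plate, a sterile swab dipped into each well showing growth inhibition was inoculated onto an LB plate to tell bactericidal from bacteriostatic action.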

Assay [2] concerns Staphylococcus aureus. In words: Bacteriostatic activity against methicillin-susceptible Staphylococcus aureus ATCC 29213 after 18 hrs. The format is functional, organism-based. The gist of the method:
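Broth dilution susceptibility test for aerobic bacteria against MSSA ATCC 29213. Compounds in DMSO, serially diluted to 10 concentrations (0.125−64 μg/mL) in 96-well plates, tested in triplicate with vancomycin control and six untreated media controls per plate. Incubated at 33 °C for 18 h. MIC was the lowest concentration without visible growth. Inhibited wells were swabbed onto LB plates to distinguish bacteriostatic from bactericidal.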

The subject of assay [3] is Staphylococcus aureus. Nature of the assay: Antibacterial activity against methicillin-resistant Staphylococcus aureus ATCC 33591 after 18 hrs. The format is functional. As to conditions: ATCC 33591, 18 h. Put shortly:
(§1)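 Dilution susceptibility test for aerobic bacteria. Compounds dissolved in DMSO and serially diluted to 10 concentrations (0.125–64 μg/mL) in 96-well plates, run in triplicate. Vancomycin served as control, with six untreated media controls per plate. Incubation at 33 °C for 18 h; MIC read as the lowest concentration inhibiting visible growth.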

In assay [4] the test system is Staphylococcus aureus. Nature of the assay: Antibacterial activity against methicillin-susceptible Staphylococcus aureus ATCC 29213 after 18 hrs. Format: functional. To be noted: ATCC 29213, 18 h. The gist of the method: as §1

As for `CCCCCCCCCCCCCCCCCCCCCCC[C@@H]1CC(=O)N[C@H]([C@H](C)O)C(=O)N[C@@H](C(C)C)C(=O)N[C@@H](C)C(=O)N2CCC[C@@H]2C(=O)N[C@H]([C@@H](C)CC)C(=O)N[C@@H](C(C)C)C(=O)N[C@@H]([C@@H](C)OC)C(=O)O1` [PEPTIDOLIPIN B], the result in assay [1] and in assay [2] was Active. Further, the minimum inhibitory concentration (MIC) (commonly the smallest concentration in the dilution series that meets the test's criterion for growth inhibition) in assay [3] was 64 µg/mL (≈ 58.7 µM).
As for `CCCCCCCCCCCCCCCCCCCCCCCCC[C@@H]1CC(=O)N[C@H]([C@H](C)O)C(=O)N[C@@H](C(C)C)C(=O)N[C@@H](C)C(=O)N2CCC[C@@H]2C(=O)N[C@H]([C@@H](C)CC)C(=O)N[C@@H](C(C)C)C(=O)N[C@@H]([C@@H](C)OC)C(=O)O1` [PEPTIDOLIPIN C], the MIC in assay [4] and in assay [3] was greater than 64 µg/mL each time.
In the case of `CCCCCCCCCCCCCCCCCCCCCCCCCCC[C@@H]1CC(=O)N[C@H]([C@H](C)O)C(=O)N[C@@H](C(C)C)C(=O)N[C@@H](C)C(=O)N2CCC[C@@H]2C(=O)N[C@H]([C@@H](C)CC)C(=O)N[C@@H](C(C)C)C(=O)N[C@@H]([C@@H](C)OC)C(=O)O1` [PEPTIDOLIPIN D], the minimum inhibitory concentration (MIC) in assay [4] and in assay [3] was greater than 64 µg/mL throughout.
In the case of `CCCCCCCC/C=C\CCCCCCCCCCCCCCC[C@@H]1CC(=O)N[C@H]([C@H](C)O)C(=O)N[C@@H](C(C)C)C(=O)N[C@@H](C)C(=O)N2CCC[C@@H]2C(=O)N[C@H]([C@@H](C)CC)C(=O)N[C@@H](C(C)C)C(=O)N[C@@H]([C@@H](C)OC)C(=O)O1` [PEPTIDOLIPIN E], the outcome in assay [1] and in assay [2] was Active. Further, the minimal inhibitory concentration (MIC) in assay [4] was 64 µg/mL (≈ 57.3 µM).
